Measurements: ChEMBL document CHEMBL2424517, “Eunicellin-based diterpenoids from the Formosan soft coral Klyxum molle with inhibitory activity on superoxide generation and elastase release by neutrophils” (J Nat Prod, 2013)

Tests used:
[1] = Antiinflammatory activity in human neutrophils assessed as inhibition of fMLP/CB-induced elastase release at 10 uM incubated for 5 mins prior to fMLP/CB challenge; type: functional; conditions: Neutrophil
How it was run: (§1)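 Donor neutrophils (healthy adults, 20−30 y), purified by dextran sedimentation, Ficoll Hypaque and hypotonic lysis, kept in Ca2+-free HBSS pH 7.4 at 4 °C. Cells at 6 × 10^5/mL with MeO-Suc-Ala-Ala-Pro-Val-p-nitroanilide 100 μM as elastase substrate, equilibrated 37 °C 2 min before compound addition. Mean ± SEM, n = 3 or 4.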

[2] = Antiinflammatory activity in human neutrophils assessed as inhibition of fMLP/CB-induced superoxide anion generation incubated for 5 mins prior to fMLP/CB challenge; type: functional, cell-based; conditions: Neutrophil
How it was run: (§2)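 Neutrophils from healthy adult donors (20−30 y), enriched by dextran sedimentation, Ficoll Hypaque centrifugation and hypotonic lysis, held in Ca2+-free HBSS pH 7.4 at 4 °C. Cells (6 × 10^5/mL) with ferricytochrome c 0.5 mg/mL and Ca2+ 1 mM, 37 °C 2 min, DMSO control. CB 1 μg/mL 3 min, then fMLP 100 nM 10 min. O2•− read as SOD-inhibitable cytochrome c reduction. Mean ± SEM, n = 3 or 4.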

[3] = Antiinflammatory activity in human neutrophils assessed as inhibition of fMLP/CB-induced elastase release incubated for 5 mins prior to fMLP/CB challenge; type: functional, cell-based; conditions: Neutrophil; how it was run: as §1
[4] = Antiinflammatory activity in human neutrophils assessed as inhibition of fMLP/CB-induced superoxide anion generation at 10 uM incubated for 5 mins prior to fMLP/CB challenge; type: functional; conditions: Neutrophil; how it was run: as §2
[5] = test system: T47D; assay: Cytotoxicity against human T47D cells after 3 hrs by Alamar Blue assay; type: functional; conditions: read-out: ED50 (the source's name)
[6] = test system: K562; assay: Cytotoxicity against human K562 cells after 6 hrs by Alamar Blue assay; type: functional; conditions: K562, 6 h, read-out: ED50 (the source's name)
[7] = test system: MOLT-4; assay: Cytotoxicity against human MOLT4 cells after 6 hrs by Alamar Blue assay; type: functional; conditions: MOLT-4, 6 h, read-out: ED50 (the source's name)

## CC(=O)O[C@H]1[C@H](C(C)C)[C@@H]2[C@@H]([C@H]3C[C@](C)(O)[C@@H](OC(C)=O)CC[C@@](C)(OC(C)=O)[C@@H]2O3)[C@](O)(CCl)[C@H]1OC(C)=O
[1]
  inhibition at 10 µM: 6.42%
[2]
  IC50: > 10 µM
[3]
  IC50: > 10 µM
[4]
  inhibition at 10 µM: 9.36%

## CC(=O)O[C@H]1[C@H](C(C)C)[C@@H]2[C@@H]([C@H]3C[C@](C)(O)[C@H](O)CC[C@@](C)(OC(C)=O)[C@@H]2O3)[C@](O)(CCl)[C@H]1OC(C)=O
[1]
  inhibition at 10 µM: 7.3%
[2]
  IC50: > 10 µM
[3]
  IC50: > 10 µM
[4]
  inhibition at 10 µM: 5.02%

## CC(=O)O[C@H]1C[C@H](C(C)C)[C@@H]2[C@@H]([C@H]3C[C@](C)(O)[C@@H](OC(C)=O)CC[C@@](C)(OC(C)=O)[C@@H]2O3)[C@]1(O)CCl
[1]
  inhibition at 10 µM: -1.19%
[2]
  IC50: > 10 µM
[3]
  IC50: > 10 µM
[4]
  inhibition at 10 µM: 8.92%

## CC(=O)O[C@H]1C[C@H](C(C)C)[C@@H]2[C@@H]([C@H]3C[C@](C)(O)[C@@H](O)CC[C@@](C)(OC(C)=O)[C@@H]2O3)[C@]1(O)CCl
[1]
  inhibition at 10 µM: 9.18%
[2]
  IC50: > 10 µM
[3]
  IC50: > 10 µM
[4]
  inhibition at 10 µM: 3.37%

## C=C1[C@H]2[C@@H]([C@@H](C(C)C)C[C@@H]1O)[C@H]1O[C@@H]2C[C@](C)(O)[C@@H](OC(=O)Cc2ccccc2)CC[C@@]1(C)OC(=O)CCC
[1]
  inhibition at 10 µM: 89.2%
[5]
  EC50: 8.58 µM
[2]
  IC50: 3.13 µM
[6]
  EC50: 7.97 µM
[3]
  IC50: 2.92 µM
[4]
  inhibition at 10 µM: 81.6%
[7]
  EC50: 4.35 µM

## C=C1[C@H]2[C@@H]([C@H](C(C)C)[C@H](OC(C)=O)[C@@H]1O)[C@H]1O[C@@H]2C[C@](C)(O)[C@@H](OC(C)=O)CC[C@@]1(C)OC(=O)CCC
[1]
  inhibition at 10 µM: 6.47%
[2]
  IC50: > 10 µM
[3]
  IC50: > 10 µM
[4]
  inhibition at 10 µM: 10.5%

## C=C1[C@H]2[C@@H]([C@@H](C(C)C)[C@H](O)[C@@H]1OC(C)=O)[C@H]1O[C@@H]2C[C@](C)(O)[C@@H](OC(C)=O)CC[C@@]1(C)OC(=O)CCC
[1]
  inhibition at 10 µM: 16.8%
[2]
  IC50: > 10 µM
[3]
  IC50: > 10 µM
[4]
  inhibition at 10 µM: 2.92%

## C=C1[C@H]2[C@@H]([C@@H](C(C)C)[C@H](OC(C)=O)[C@@H]1O)[C@H]1O[C@@H]2C[C@](C)(O)[C@@H](O)CC[C@@]1(C)OC(=O)CCC
[1]
  inhibition at 10 µM: 7.35%
[2]
  IC50: > 10 µM
[3]
  IC50: > 10 µM
[4]
  inhibition at 10 µM: 1.17%

## C=C1[C@H]2[C@H]([C@H]3O[C@@H]2C[C@](C)(O)[C@@H](OC(C)=O)CC[C@@]3(C)OC(C)=O)[C@H](C(C)C)C[C@@H]1O
[1]
  inhibition at 10 µM: 7.33%
[2]
  IC50: > 10 µM
[3]
  IC50: > 10 µM
[4]
  inhibition at 10 µM: 14.7%

## C=C1[C@H]2[C@@H]([C@@H](C(C)C)C[C@@H]1O)[C@H]1O[C@@H]2C[C@](C)(O)[C@@H](O)CC[C@@]1(C)OC(C)=O
[1]
  inhibition at 10 µM: 11.6%
[2]
  IC50: > 10 µM
[3]
  IC50: > 10 µM
[4]
  inhibition at 10 µM: 7.14%

## C=C1C[C@H]2O[C@H]([C@H]3[C@@H]2C(=C)[C@@H](O)C[C@@H]3C(C)C)[C@](C)(OC(C)=O)CC[C@@H]1O
[1]
  inhibition at 10 µM: 0.62%
[2]
  IC50: > 10 µM
[3]
  IC50: > 10 µM
[4]
  inhibition at 10 µM: 3.2%

## O=c1[nH]cc(F)c(=O)[nH]1 [FLUOROURACIL]
[5]
  EC50: 50.2 µM
[6]
  EC50: 16.2 µM
[7]
  EC50: 15.1 µM
